PG9 Ab binder – PG9 antibody binding by small molecule; hit rate 0.43% among 360,000; inhibition, % at 6.7 µM; TR-FRET gp120-PG9 antibody binding; AID 624416; in the data active means inhibition above about 8.5%
Rev-erbA mod – modulators of human Rev-erb alpha DNA binding; AID 1259318; hit rate 0.79% among 370,000; P20393; Rev-erbα–FITC-DNA binding, fluorescence polarization, 90 min; activity, % at 10 µM;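 active means activity above about 14%, limit read from the data; passing the limit was not always enough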;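 further: 0% = DMSO wells with 35 nM protein and 100% = DMSO wells with 750 nM protein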
Target sequence (P20393 whole entry, looked up): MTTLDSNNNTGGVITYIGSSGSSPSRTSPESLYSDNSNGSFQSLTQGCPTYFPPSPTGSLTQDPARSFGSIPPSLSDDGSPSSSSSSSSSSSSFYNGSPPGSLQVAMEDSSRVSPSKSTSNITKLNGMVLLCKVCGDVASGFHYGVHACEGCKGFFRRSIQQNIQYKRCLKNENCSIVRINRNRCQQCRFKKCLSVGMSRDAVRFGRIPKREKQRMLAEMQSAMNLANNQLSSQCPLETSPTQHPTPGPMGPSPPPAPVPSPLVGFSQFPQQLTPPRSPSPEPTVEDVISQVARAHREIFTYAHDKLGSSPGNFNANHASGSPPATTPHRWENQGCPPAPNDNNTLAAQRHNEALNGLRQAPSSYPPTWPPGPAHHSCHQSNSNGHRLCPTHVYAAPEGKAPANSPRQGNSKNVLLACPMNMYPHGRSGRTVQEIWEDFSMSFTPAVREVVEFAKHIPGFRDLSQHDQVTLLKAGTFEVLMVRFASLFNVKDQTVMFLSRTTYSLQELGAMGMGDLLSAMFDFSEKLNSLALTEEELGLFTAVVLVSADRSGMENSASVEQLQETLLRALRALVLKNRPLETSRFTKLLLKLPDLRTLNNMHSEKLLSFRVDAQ
NR2E3 ag-1 – activates human photoreceptor nuclear receptor NR2E3. Q9Y5X4. GST-NR2E3/biotin-RetCOR TR-FRET, 1536-well. inhibition of corepressor binding, % at 4.78 µM. hit rate 0.12% among 320,000. AID 2300;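 active means percent inhibition above the cutoff of mean plus 3 SD of all tested compounds, set per screening campaign, cut at about 20% in these data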;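 further: 0% = DMSO wells and 100% = biotin wells as full block of FRET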
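System: GST-NR2E3 and biotin-RetCOR proteins; probe or stimulus: 7 nM biotin-RetCOR; doses: compound at 4.8 µM, single dose; schedule: Compound–protein incubation for 5 h at 4 °C; detection: time-resolved FRET; read-out: percent inhibition; controls: biotin wells as high control, 0.6% DMSO wells as low control; format: 1536-well plates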
NR2E3 ag-2 – human photoreceptor-specific nuclear receptor agonism; Q9Y5X4; CHO-S Gal4-NCOR/VP16-NR2E3 two-hybrid, luciferase; inhibition of corepressor binding, % at 3.98 µM; hit rate 0.35% among 360,000;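 active means inhibition above the mean of all tested compounds plus 3 SD, cut at about 70% in these data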;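 further: 0% = DMSO with NR2E3 transfected cells and 100% = cells lacking NR2E3 construct; higher means lower luciferase signal from less NR2E3 corepressor binding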
NR2E3 ag confirm – confirmation of human NR2E3 agonists; shares compounds with NR2E3 ag-2; inhibition, % at 3.98 µM; hit rate 51% among 2,300; CHO-S mammalian two-hybrid NR2E3-NCOR, luciferase luminescence;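 active means average inhibition above a cutoff equal to the mean inhibition of all tested compounds plus one SD, cut at about 70% in these data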;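 further: 0% = DMSO in NR2E3 cells and 100% = DMSO in cells lacking NR2E3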
VP16 counter – reduces GAL4-VP16 reporter signal in NR2E3 counterscreen; inhibition, % at 3.98 µM; AID 624379; shares compounds with NR2E3 ag-2; hit rate 29% among 2,300; CHO-S GAL4-VP16 luciferase reporter, luminescence;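 active means mean inhibition above a cutoff equal to the average over all tested compounds plus one standard deviation, cut at about 70% in these data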;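 further: luciferase from a UAS reporter driven by GAL4-VP16 transactivation; 0% = DMSO with VP16-transfected cells and 100% = DMSO with cells lacking VP16; higher means less reporter light so more repression of VP16 activity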
* hit, by the source's call; x = no result given. Compounds with a hit are over-represented: about 1.4% of the library has one in this group of screens.

SMILES	PG9 Ab binder	Rev-erbA mod	NR2E3 ag-1	NR2E3 ag-2	NR2E3 ag confirm	VP16 counter
Cc1nc(NC(=O)c2ccccc2)sc1Cc1ccc2c(c1)OCO2	-2	3	2	-156	x	x
Oc1c(Br)cc(Br)cc1/C=N/NC(=S)N[C@H]1CC2C=CC1C2 (some centres undefined)	-1	-4	5	47	x	x
O=C(NCCN1CCN(c2cccc(Cl)c2)CC1)C1CCCN(S(=O)(=O)c2cnc[nH]2)C1 (centres undefined)	1	-4	-1	-17	x	x
COc1cc(SC)ccc1C(=O)Nc1nc2ccccc2[nH]1	3	16	6	110*	95*	91*
O=C(NC1CCCCCCC1)c1ccc(Br)cc1	1	-4	0	-111	x	x
COc1cccc(CN(C)C(=O)c2cc(COc3ccc4ncccc4c3)on2)c1	0	-3	1	79*	97*	88*
COc1ccc(/C=C2/SC(=S)N(CCCC(=O)Nc3cccc(O)c3)C2=O)cc1	-2	-4	2	61	1	60
O=C(Cc1ccccc1)N1CCCC(c2nc(-c3ccc(S(=O)(=O)N4CCCC4)cc3)no2)C1 (centres undefined)	-1	2	-1	-16	x	x
COc1ccc(-c2nnc(SCC(=O)N3CCOCC3)n2C)cc1OC	1	6	3	-7	x	x
Cc1ccc(Cc2c(-c3ccc(C)cc3)nc3c(Cl)cc(C(F)(F)F)cn23)cc1	x	x	x	60	-6	10
COc1cccc(C(C)(O)c2nc(-c3ccc(N(C)C)cc3)cs2)c1 (centres undefined)	0	10	x	73*	83*	60
Cc1c(Cl)cnc(NC(=O)COC(=O)c2ccncc2)c1Cl	0	-4	3	-20	x	x
CC(Sc1nc(N)cc(=O)[nH]1)C(=O)Nc1sc2c(c1C#N)CCCC2 (centres undefined)	-1	-3	1	51	61	61
COc1ccc(NC2CCCN(C(=O)c3cccc(N(C)C)c3)C2)cc1 (centres undefined)	0	-5	x	-19	x	x
Cc1cc(=O)n(-c2ccc(O)cc2)[nH]1	-3	-7	14	56	-8	4
Cn1nnnc1Sc1ncnc2scc(-c3ccc(Br)cc3)c12	0	6	x	49	-25	-22
Cc1ccccc1N=Nc1c(C)[nH]n(C(N)=S)c1=O	-5	-1	-5	58	0	-7
COc1ccc(NC2c3ccccc3C(=O)N2Cc2ccccc2Cl)cc1OC (centres undefined)	-2	0	-1	69	71*	-8
Cc1cccc(OCC(=O)Nc2ccc(S(=O)(=O)Nc3cc(C)nc(C)n3)cc2)c1	1	-1	1	-6	x	x
Cc1ccc2cc(C#N)c(SCC(=O)NCC3CCCO3)nc2c1 (centres undefined)	-1	11	1	-27	x	x
Cc1ccc(-c2csc3ncnc(N4CCN(Cc5ccccc5)CC4)c23)cc1	-2	11	0	4	x	x
O=C(Nc1cccc(-n2cnnn2)c1)c1cc(Cl)nc(Cl)c1	0	-3	2	-16	x	x
N#C/C(=C\c1c[nH]c2ccccc12)C(N)=O	0	7	0	-25	x	x
Cc1ccnc(NC(=O)CCCOc2cc(=O)n(C)c3ccccc23)c1	-1	5	1	58	73*	28
Nc1nonc1C(=O)NCCNCc1cc(Br)ccc1OCc1ccc(F)cc1	3	0	3	58	63	59
SMILES	PG9 Ab binder	Rev-erbA mod	NR2E3 ag-1	NR2E3 ag-2	NR2E3 ag confirm	VP16 counter
COc1ccccc1NC(=O)/C(=C/c1ccncc1)NC(=O)c1ccccc1	-2	-6	-1	5	x	x
Cc1cc(C)c(S(=O)(=O)Nc2nnc(C(C)C)s2)c(C)c1	0	-3	x	-47	x	x
CN(CC(=O)NC1CC(C)(C)NC(C)(C)C1)S(=O)(=O)c1cc(Cl)ccc1Cl	-3	-3	-3	-12	x	x
O=C(Cn1cnc2sc(-c3ccccc3)cc2c1=O)NCc1ccccc1	-1	-8	-2	-49	x	x
CCN(C(=O)c1ccc(NC(=O)c2ccco2)cc1)c1ccccc1	-1	1	x	-6	x	x
NC(=O)c1nnn(-c2ccc([N+](=O)[O-])cc2)c1-c1ccccc1	-3	0	0	19	x	x
CCc1cc2c(C)ccc(C)c2nc1SCC(=O)Nc1c(C)[nH]c(=O)[nH]c1=O	3	-3	0	26	x	x
Cn1nnnc1Sc1ncnc2scc(-c3cccc4ccccc34)c12	1	3	x	60	59	69
O=C(CCCN1C(=O)C(=Cc2ccc3c(c2)OCO3)SC1=S)Nc1ccc(C(=O)O)c(O)c1	-4	-4	x	50	8	66
COC(=O)c1sccc1NC(=O)c1c(-c2ccccc2)noc1C	2	-4	3	-36	x	x
COc1cnc(-c2ccccn2)nc1Sc1ccc(Cl)cc1	-2	-1	1	70	12	-24
Cc1sc2ncnc(NCC(O)c3ccc([N+](=O)[O-])cc3)c2c1C (centres undefined)	0	-1	7	105*	95*	76*
COc1nc2ccccc2nc1N1CCN(Cc2ccc3c(c2)OCO3)CC1	-2	-3	x	-24	x	x
CCOC(=O)c1ccc2nc(NC(C)=O)sc2c1	1	3	4	-104	x	x
CC(C)(C)NCC(=Cc1ccccc1)C(=O)c1ccccc1	0	8	x	87*	83*	30
COCCCNC(=O)Cn1nc(-c2cccc(OC)c2)ccc1=O	0	0	-1	11	x	x
O=[N+]([O-])c1cc(CN2CCN(c3ccccc3)CC2)c(O)c2ncccc12	-6	5	-1	83*	74*	20
Oc1ccc2ccccc2c1N=Nc1ccccn1	-6	5	-2	-18	x	x
Cc1c(C(=O)N2CCCCC2)oc2ccc(S(=O)(=O)N3CC(C)CC(C)C3)cc12 (centres undefined)	x	x	-6	77*	73*	63
c1ccc(-c2noc(-c3ccc4ccccc4c3)n2)nc1	x	x	-2	48	19	-44
CC(=O)N1CCN(c2ccc([N+](=O)[O-])c(NCc3cccnc3)c2)CC1	-2	-2	3	-13	x	x
O=C(NCCc1cn2ccccc2n1)c1cc(COc2ccc3ncccc3c2)on1	1	-5	0	53	70	60
C=Cc1ccc(Cn2nc(-c3ccc(C)cc3)ccc2=O)cc1	-1	4	-6	50	87*	72*
CN(CC(=O)Nc1ccccc1Br)C(=O)C1CCN(C(=O)c2ccc(Cl)cc2)CC1	-1	-1	-2	-10	x	x

Compound activity from PubChem.
